# Data from ChEMBL document CHEMBL6092177, “Applying molecular hybridization to design a new class of pyrazolo[3,4-d]pyrimidines as Src inhibitors active in hepatocellular carcinoma” (Eur J Med Chem, 2024).
# Calls of active or inactive are those of the source. The rule behind the calls is not given here.
# Legend:
# HepG2 [1] = test: Antiproliferative activity against human HepG2 cells assessed as cell growth inhibition measured at 72 hrs by MTT assay; conditions: HepG2, 72 h
# Huh-7 [2] = test: Antiproliferative activity against human Huh-7 cells assessed as cell growth inhibition measured at 48 hrs by MTT assay; conditions: Huh-7, 48 h
# Huh-7 [3] = test: Antiproliferative activity against human Huh-7 cells assessed as cell growth inhibition measured at 72 hrs by MTT assay; conditions: Huh-7, 72 h
# [4] = Thermodynamic solubility of compound by LC-MS/MS analysis; type: physicochemical; conditions: read-out: Therm_solubility
# Procedure, shortened: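 Thermodynamic solubility: solubilized compound quantified in triplicate by LC-MS/MS on a C18 column with water/ACN gradient, both with 0.1% formic acid. Calibration from DMSO standards 0.1–100 µM; LoQ below 0.01 µM.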
# [5] = Apparent permeability of compound in PBS buffer at pH 7.4 incubated for 4 hrs by LC-UV-MS analysis; type: ADME; conditions: not told
# Procedure, shortened: (§1)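 PAMPA: DMSO stock diluted 1:1 with 10 mM PBS pH 7.4 as donor, through filter coated with 1% phosphatidylcholine in dodecane. Acceptor DMSO/PBS 1:1; incubated at rt for 4 h with gentle shaking. Both compartments quantified by LC-UV-MS to give Papp and % membrane retention; three independent experiments in triplicate.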
# [6] = Permeability of the compound in PBS buffer at pH 7.4 assessed as membrane retention rate by PAMPA method; type: ADME; procedure, shortened: as §1
# [7] = Metabolic stability in human liver microsome measured after 1 hr in presence of NADPH by UV/LC-MS analysis; type: ADME; conditions: liver microsomes, read-out: Stability
# Procedure, shortened: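 Compound incubated with HLM (0.2 mg/mL) and NADPH (in 48 mM MgCl2) in 10 mM PBS pH 7.4 at 37 °C for 60 min with shaking. Stopped with cold ACN, centrifuged, dried under N2 and quantified by UV/LC-MS for % unmetabolized.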
# [8] = Stability in human plasma measured after 24 hrs by UV-LC/MS analysis; type: ADME, cell-free; conditions: read-out: Stability
# Huh-7 [9] = test: Antiproliferative activity against human Huh-7 cells assessed as cell growth inhibition measured at 24 hrs by MTT assay; conditions: Huh-7, 24 h
# [10] = Stability in human plasma assessed as half life measured up to 24 hrs by UV-LC/MS analysis; type: ADME, cell-free
# HepG2 [11] = test: Antiproliferative activity against human HepG2 cells assessed as cell growth inhibition measured at 48 hrs by MTT assay; conditions: HepG2, 48 h
# HepG2 [12] = test: Antiproliferative activity against human HepG2 cells assessed as cell growth inhibition measured at 24 hrs by MTT assay; conditions: HepG2, 24 h
# [13] = Cytotoxicity against human HaCaT cells assessed as reduction in cell proliferation incubated for 24 hrs by MTT assay; type: toxicity, cell-based
# [14] = Cytotoxicity against human HaCaT cells assessed as reduction in cell proliferation incubated for 48 hrs by MTT assay; type: toxicity, cell-based
# [15] = Cytotoxicity against human HaCaT cells assessed as reduction in cell proliferation incubated for 72 hrs by MTT assay; type: toxicity, cell-based
# [16] = Cytotoxicity against human HEK293 cells assessed as reduction in cell proliferation incubated for 24 hrs by MTT assay; type: toxicity, cell-based
# [17] = Cytotoxicity against human HEK293 cells assessed as reduction in cell proliferation incubated for 48 hrs by MTT assay; type: toxicity, cell-based
# [18] = Cytotoxicity against human HEK293 cells assessed as reduction in cell proliferation incubated for 72 hrs by MTT assay; type: toxicity, cell-based
# HepG2 [19] = test: Inhibition of cell colony formation in human HepG2 cells assessed as reduction in clonogenic survival at 0.5 uM incubated for 10 days by crystal violet staining based assay; type: functional; conditions: HepG2, 240 h, time 10 day
# Procedure, shortened: (§2)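 HepG2 at 1000 cells/dish in DMEM with 10% FBS, exposed to 0.25, 0.5, 1 or 2 µM for 10 days. Colonies (>50 cells) fixed with methanol, stained with 0.5% crystal violet and counted. Three independent experiments in triplicate; unpaired t-test vs untreated.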
# HepG2 [20] = test: Inhibition of cell colony formation in human HepG2 cells assessed as reduction in clonogenic survival at 1 to 2 uM incubated for 10 days by crystal violet staining based assay; type: functional; conditions: dose 1-2 µM, time 10 day; procedure, shortened: as §2
# HepG2 [21] = test: Antiproliferative activity against human HepG2 cells assessed as inhibition of cell growth at 10 to 100 uM preincubated for 24 hrs followed by 48 hrs drug-free treatment by MTT assay; type: functional, cell-based; conditions: dose 10-100 µM
# Procedure, shortened: (§3)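 HepG2 exposed to 0.1–100 µM for 24 h (or 48 h), then washed with PBS and kept 48 h (or 24 h) in drug-free DMEM with 10% FBS. Viability by MTT. Means ± SD of three independent experiments in triplicate; ANOVA with Tukey test.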
# HepG2 [22] = test: Antiproliferative activity against human HepG2 cells assessed as inhibition of cell growth at 0.1 to 1 uM incubated for 24 hrs by MTT assay; type: functional, cell-based; conditions: dose 0.1-1 µM; procedure, shortened: as §3
# HepG2 [23] = test: Antiproliferative activity against human HepG2 cells assessed as cell viability at 0.1 to 1 uM preincubated for 24 hrs followed by 48 hrs drug-free treatment by MTT assay; type: functional; conditions: dose 0.1-1 µM; procedure, shortened: as §3
# HepG2 [24] = test: Induction of cell cycle arrest in human HepG2 cells assessed as accumulation of hypodiploid cells at sub G0/G1 phase incubated for 72 hrs by FACScan flow cytometer analysis relative to control; type: functional
# Procedure, shortened: (§4)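 HepG2 treated about 2 µM for 72 h. DNA content measured by FACScan flow cytometry, red fluorescence through a 563–607 nm bandpass (FL2), 10^4 cells/sample. Phase percentages are means ± SD of three independent experiments in triplicate vs control.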
# HepG2 [25] = test: Induction of cell cycle arrest in human HepG2 cells assessed as decrease in accumulation of G0/G1 phase incubated for 72 hrs by FACScan flow cytometer analysis relative to control; type: functional; set-up: scale not given: the % may be the effect or the level left; procedure, shortened: as §4
# HepG2 [26] = test: Induction of cell cycle arrest in human HepG2 cells assessed as accumulation of cells at S phase incubated for 72 hrs by FACScan flow cytometer analysis relative to control; type: functional; procedure, shortened: as §4
# HepG2 [27] = test: Induction of cell cycle arrest in human HepG2 cells assessed as accumulation of cells at G2/M phase incubated for 72 hrs by FACScan flow cytometer analysis relative to control; type: functional; procedure, shortened: as §4
# HepG2 [28] = test: Inhibition of cell migration in human HepG2 cells assessed as wound closure at 0.25 uM measured at 72 hrs by T-sratch assay; conditions: HepG2, 72 h
# [29] = Inhibition of Abl (unknown origin)
SMILES,IC50 (HepG2 [1]),IC50 (Huh-7 [2]),IC50 (Huh-7 [3]),solubility thermodynamic [4],Papp at 4 h [5],membrane retention [6],remaining at 1 h [7],remaining at 24 h [8],IC50 (Huh-7 [9]),IC50 (HepG2 [11]),IC50 (HepG2 [12]),further results
Cn1ncc2c(Nc3ncc(C(=O)Nc4cccc(O)c4)s3)nc(NCCO)nc21,6.52 µM,48.8 µM,26.1 µM,0.01 µg/mL,< 0.1 ×10⁻⁶ cm/s,7.28%,> 100%,94.5%,,,,
Cn1ncc2c(Nc3ncc(C(=O)Nc4ccccc4)s3)nc(SCCN3CCOCC3)nc21,7.9 µM,33.5 µM,14 µM,< 0.01 µg/mL,1.61 ×10⁻⁶ cm/s,16.49%,99.8%,98.3%,67.6 µM,,,half-life [10]: > 24 h
O=C(Nc1ccccc1)c1cnc(Nc2ncnc3c2cnn3CC(Cl)c2ccccc2)s1 (stereo not given),3.7 µM,21.2 µM,15.3 µM,< 0.01 µg/mL,12 ×10⁻⁶ cm/s,8.36%,99%,88.5%,,7.46 µM,,
Cn1ncc2c(Nc3ncc(C(=O)Nc4cc(O)ccc4Br)s3)nc(SCCN3CCOCC3)nc21,1.55 µM,13.7 µM,7.21 µM,< 0.01 µg/mL,< 0.1 ×10⁻⁶ cm/s,0.51%,> 100%,99.5%,26.5 µM,7.31 µM,12 µM,
O=C(Nc1cccc(O)c1)c1cnc(Nc2ncnc3c2cnn3CC(Cl)c2ccccc2)s1 (stereo not given),3.19 µM,22 µM,11.1 µM,< 0.01 µg/mL,0.14 ×10⁻⁶ cm/s,6.1%,> 100%,> 100%,,5.06 µM,87.1 µM,
Cc1ccc(O)cc1NC(=O)c1cnc(Nc2nc(SCCN3CCOCC3)nc3c2cnn3C)s1,2.47 µM,28.8 µM,10.3 µM,< 0.01 µg/mL,< 0.1 ×10⁻⁶ cm/s,19%,> 100%,> 100%,54.7 µM,13.9 µM,59.6 µM,CC50 at 24 h [13]: 92.8 µM; CC50 at 48 h [14]: 22.8 µM; CC50 at 72 h [15]: 3.27 µM; CC50 at 24 h [16]: 18.5 µM; CC50 at 48 h [17]: 6.9 µM; CC50 at 72 h [18]: 5.23 µM; inhibition at 0.5 µM (HepG2 [19]): 40%; Activity (HepG2 [20]): 24%; Activity (HepG2 [21]): inactive; Activity (HepG2 [22]): Active; Activity (HepG2 [23]): 15%; Activity (HepG2 [24]): 44.1%; Activity (HepG2 [25]): 10.4%; Activity (HepG2 [26]): 25.2%; Activity (HepG2 [27]): 38.5%; wound closure % at 0.25 µM (HepG2 [28]): ~70%
Cc1nc(Nc2ncc(C(=O)Nc3c(C)cccc3Cl)s2)cc(N2CCN(CCO)CC2)n1 [DASATINIB ANHYDROUS],7.75 µM,16.3 µM,12.7 µM,,,,,,37.5 µM,9.54 µM,23.5 µM,IC50 [29]: 0.0006 µM; CC50 at 24 h [13]: 20.4 µM; CC50 at 48 h [14]: 1.35 µM; CC50 at 72 h [15]: 0.22 µM; CC50 at 24 h [16]: 5.4 µM; CC50 at 48 h [17]: 0.89 µM; CC50 at 72 h [18]: 0.78 µM
Cn1ncc2c(Nc3ncc(C(=O)Nc4cccc(O)c4)s3)nc(SCCN3CCOCC3)nc21,> 50 µM,,,0.03 µg/mL,0.1 ×10⁻⁶ cm/s,3.1%,99.4%,,,> 50 µM,> 50 µM,
